Measured values as given in ChEMBL document CHEMBL1221405, “Chlorinated iridoid glucosides from Veronica longifolia and their antioxidant activity” (J Nat Prod, 2010).
Converted amounts (≈) assume the structure as drawn.

Key:
Format in all cases: functional
[1] = system: Radical scavenging activity; assay: Antioxidant activity assessed as DPPH radical scavenging activity after 30 mins
Procedure, shortened: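 Compounds in MeOH at various concentrations were added to DPPH in MeOH (80 µg/mL). After 30 min, remaining DPPH was read by absorbance at 520 nm. Scavenging was calculated against a blank (100%) holding only DPPH and solvent.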

[2] = Antioxidant activity assessed as superoxide radical scavenging activity by NBT method
Procedure, shortened: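 Alkaline DMSO method (modified Kunchandy and Rao). Samples in DMSO were mixed with NBT (1 mg/mL in DMSO). Alkaline DMSO (DMSO with 5 mM NaOH in water) was added to give the final mixture. Absorbance was read at 560 nm.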

[3] = Antioxidant activity assessed as nitric oxide scavenging activity after 150 mins by Griess assay
Procedure, shortened: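 Serially diluted samples were mixed with an equal volume of 10 mM sodium nitroprusside in PBS and incubated under light at room temperature for 150 min. After 10 min, nitrite chromophore absorbance was read at 577 nm.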

Row | IC50 [1] [µg/mL] | IC50 [2] [µg/mL] | IC50 [3] [µg/mL] | SMILES
1 | < 10 | 13 (≈ 73.8 µM) | > 1000 | O=C1O[C@H]([C@@H](O)CO)C(O)=C1O [ASCORBIC ACID]
2 | 19 (≈ 33.9 µM) | 199 (≈ 355 µM) | 285 (≈ 508 µM) | O=C(/C=C/c1ccc(O)c(O)c1)O[C@H]1[C@@H]2C=CO[C@@H](O[C@H]3O[C@@H](CO)[C@H](O)[C@@H](O)[C@@H]3O)[C@@H]2[C@](O)(CO)[C@@H]1Cl [LONGIFOLIOSIDE B]
3 | 27 (≈ 50.5 µM) | 92 (≈ 172 µM) | 149 (≈ 279 µM) | O=C(O[C@H]1[C@@H]2C=CO[C@@H](O[C@H]3O[C@@H](CO)[C@H](O)[C@@H](O)[C@@H]3O)[C@@H]2[C@](O)(CO)[C@@H]1Cl)c1ccc(O)c(O)c1 [LONGIFOLIOSIDES A]

Row | SMILES | IC50 [1] [µg/mL] | IC50 [2] [µg/mL] | IC50 [3] [µg/mL]
4 | O=c1c(O)c(-c2ccc(O)c(O)c2)oc2cc(O)cc(O)c12 [QUERCETIN] | < 10 | 68 (≈ 225 µM) | 96 (≈ 318 µM)
